Assay results from ChEMBL document CHEMBL1125653, “Synthesis and pharmacological evaluation of a major metabolite of ameltolide, a potent anticonvulsant” (1991).

Experiments:
Type in all cases: functional
[1] = system: Mus musculus; assay: Anticonvulsant effect by horizontal screen assay in mice after peroral administration.; settings: po, in the assay text read “Neurological impairment” for “Anticonvulsant effect”
In short: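 Neurological impairment in previously trained male CF-1 mice (18–26 g) after oral dosing in 5% acacia/water (0.01 mL/g; 1.5 h food and water deprivation). Each mouse placed on a 13 × 13 cm no. 4 mesh wire screen, which was rotated 180°. Scored on whether it climbed back to the top within 1 min. Groups of 12 per dose; ED50 with 95% confidence limits.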

[2] = system: Mus musculus; assay: Anticonvulsant effect by maximal electroshock assay in mice after intravenous administration.
In short: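 Male CF-1 mice, 18–26 g. Compounds dissolved in 2.5% ethanol–2.5% emulphor/water and injected into the tail vein 5 min before MES: 50 mA ac, 0.1 s, corneal electrodes. Absence of tonic hindlimb extension scored as protection. Groups of 12 mice per dose; ED50 with 95% confidence limits calculated from dose–effect data.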

[3] = system: Mus musculus; assay: Anticonvulsant effect by maximal electroshock assay in mice after peroral administration.; settings: po
In short: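 Male CF-1 mice, 18–26 g, fasted from food and water 1.5 h; compounds suspended in 5% acacia/water, given orally at 0.01 mL/g. Tested at each compound's time of peak effect. MES: 50 mA ac for 0.1 s via corneal electrodes; protection = no hindlimb tonic extension. Groups of 12 mice at several doses; ED50 and 95% confidence limits computed from dose–effect data.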

[4] = system: Mus musculus; assay: Time to peak anticonvulsant effect was measured after oral dosing in mice.
In short: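 Time to peak anticonvulsant effect in MES-tested male CF-1 mice after oral dosing (5% acacia/water suspension, 0.01 mL/g, 1.5 h fasted). Used to set the test time for the oral ED50 determinations.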

[5] = Protective index measured as the ratio of HS ED50/MES ED50 values.
In short: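 Ratio of oral horizontal-screen ED50 to oral MES ED50 in male CF-1 mice. Both ED50s were derived from groups of 12 mice given compound suspended in 5% acacia/water.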

Structure (SMILES) | ED50 [1] [mg/kg] | ED50 [2] [mg/kg] | ED50 [3] [mg/kg] | TPE [4] [h] | Protective index [5]
Cc1cccc(C)c1NC(=O)c1ccc(N)cc1 [AMELTOLIDE] | 23 | 19.9 | 1.4 | 0.5 | 13
CC(=O)Nc1ccc(C(=O)Nc2c(C)cccc2C)cc1 | 96.4 | 19.9 | 4.7 | 2 | 21
CC(=O)Nc1ccc(C(=O)Nc2c(C)cccc2CO)cc1 |  | > 80 | > 100 | 1 | 
O=C1NC(=O)C(c2ccccc2)(c2ccccc2)N1 [PHENYTOIN] | 83.7 |  | 8.1 | 2 | 
Cc1cccc(CO)c1NC(=O)c1ccc(N)cc1 | 66 | 3.9 | 10.9 | 1 | 6
